Results taken from the RNAGym collection of RNA variant scans (doi:10.1126/science.aae0568).
This sample holds only a part of the variants without activity.

B1: tRNA (parent)
chain: GUUCCGUUGGCGUAAUGGUAACGCGUCUCCCUCCUAAGGAGAAGACUGCGGGUUCGAGUCCCGUACGGAACG

Variants of: B1
Experiment: yeast fitness relative to wild type (ratio to wild type); higher = fitter; tRNA-Arg(CCU), competitive growth, 37 C, YPD
How it was run: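 Gene amplicons from the start population and from each of six end populations were read by 100-nucleotide paired-end sequencing. Those end populations came from pooled Saccharomyces cerevisiae strains carrying tRNA-Arg(CCU) gene variants at the native locus, competed in YPD at 37°C for 24 hours. Fitness relative to wild type was worked out from changes in genotype frequencies. Genotypes needed ≥ 100 starting reads, and estimates < 0.5 were set to 0.5.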

| Variant | yeast fitness |
| --- | --- |
| C31U C33A C46A | 0.596 |
| C31U C33A C62U | ≤ 0.5 |
| C31U C33A G50A A65G | ≤ 0.5 |
| C31U C33G A65C G68A A69U | ≤ 0.5 |
| C31U C33G C49A G51A | 0.563 |
| C31U C33G C61A | 0.65 |
| C31U C33U A37C C55U | ≤ 0.5 |
| C31U C33U A37G U59A U64G | 0.525 |
| C31U C33U A42C C49U | ≤ 0.5 |
| C31U C34A A36G G38C A69U | ≤ 0.5 |
| C31U C34A A36G G38C G51A | ≤ 0.5 |
| C31U C34A A40G | ≤ 0.5 |
| C31U C34A A40G U59A | 0.566 |
| C31U C34A A45U C61U | ≤ 0.5 |
| C31U C34A C61G | ≤ 0.5 |
| C31U C34G | 0.591 |
| C31U C34G A42C U47G A65C C66U | ≤ 0.5 |
| C31U C34U | 0.748 |
| C31U C34U A57C | ≤ 0.5 |
| C31U C46A A65C | 0.73 |
| C31U C46A A69C | 0.757 |
| C31U C46A G58C | 0.645 |
| C31U C46G A69U | 0.731 |
| C31U C46G C55U | 0.542 |

| Variant | yeast fitness |
| --- | --- |
| C31U C46G G50U C61U | ≤ 0.5 |
| C31U C46U | 1.02 |
| C31U C46U G51A A65C | 0.643 |
| C31U C49G A69C | 0.636 |
| C31U C49G C60A | ≤ 0.5 |
| C31U C49G C61A | ≤ 0.5 |
| C31U C49G G52A C62U | ≤ 0.5 |
| C31U C49U | 1.04 |
| C31U C49U C60A G63C | ≤ 0.5 |
| C31U C49U C61G | 0.638 |
| C31U C49U C66A G67A | ≤ 0.5 |
| C31U C55G | 0.629 |
| C31U C55G U59A | ≤ 0.5 |
| C31U C55U | 0.72 |
| C31U C60A | 0.563 |
| C31U C60A A69U | 0.506 |
| C31U C60G | 0.696 |
| C31U C60G G67A | ≤ 0.5 |
| C31U C61A | 0.726 |
| C31U C61A A69C | 0.597 |
| C31U C61A A69U | 0.633 |
| C31U C61G | 0.707 |
| C31U C61U | 0.93 |
| C31U C61U C66A | ≤ 0.5 |

| Variant | yeast fitness |
| --- | --- |
| C31U C62A | 0.776 |
| C31U C62G | 0.949 |
| C31U C62U | 0.907 |
| C31U C66U | 1.03 |
| C31U C66U A69U | 0.807 |
| C31U C66U G67A | 0.596 |
| C31U G38A | 0.81 |
| C31U G38A A40C G68C A70U | ≤ 0.5 |
| C31U G38C G51A G56A | 0.543 |
| C31U G39A A57C | ≤ 0.5 |
| C31U G41A | 0.959 |
| C31U G41C A43C G48A C60G | ≤ 0.5 |
| C31U G44A A45U A57G | 0.537 |
| C31U G44A A45U U47C | 0.607 |
| C31U G44A C46U | 0.629 |
| C31U G44C | 0.826 |
| C31U G44C A69C | 0.585 |
| C31U G44C A69U | 0.634 |
| C31U G48A A65G | 0.917 |
| C31U G48A C61G C62A | 0.602 |
| C31U G48A G56U A65G | ≤ 0.5 |
| C31U G48C A69C | 0.67 |
| C31U G50C | 0.955 |
| C31U G52C | 0.661 |

| Variant | yeast fitness |
| --- | --- |
| C31U G52C A57C | ≤ 0.5 |
| C31U G58A | 0.965 |
| C31U G58A A65G | 0.73 |
| C31U G58A C66U | 0.73 |
| C31U G58A U59A | 0.672 |
| C31U G63A | 1.14 |
| C31U G63A A69C | 0.748 |
| C31U G67A | 0.97 |
| C31U G67U | 0.952 |
| C31U G68U | 0.846 |
| C31U G68U A69U | 0.615 |
| C31U U32A | 0.661 |
| C31U U32A C61U | 0.627 |
| C31U U32A U35C | 0.593 |
| C31U U32A U35C A65G | ≤ 0.5 |
| C31U U32C C34U A57C | ≤ 0.5 |
| C31U U32C G41C G68U | ≤ 0.5 |
| C31U U32G | 0.662 |
| C31U U32G C33G | 0.591 |
| C31U U35A A37G A40C U47C U64G | 0.512 |
| C31U U35C | 0.851 |
| C31U U35C A40G | ≤ 0.5 |
| C31U U35C U47A | ≤ 0.5 |
| C31U U47A C61U A70C | ≤ 0.5 |

| Variant | yeast fitness |
| --- | --- |
| C31U U47C | 0.934 |
| C31U U47G G58C C62U | 0.552 |
| C31U U47G G67C | ≤ 0.5 |
| C31U U53C C62G | 0.625 |
| C31U U54G | 0.535 |
| C31U U54G C55U | 0.566 |
| C31U U59A C60G | 0.516 |
| C31U U59A G63A | 0.683 |
| C31U U64C | 0.817 |
| C31U U64G | 0.775 |
| U32A A36C C60G | ≤ 0.5 |
| U32A A36G | 0.814 |
| U32A A36G G39C C62U | ≤ 0.5 |
| U32A A36G G39C G50A U64C | ≤ 0.5 |
| U32A A37C C55G | 0.503 |
| U32A A37G G48A C60G G68A | ≤ 0.5 |
| U32A A37U A45C | ≤ 0.5 |
| U32A A40C A69C | 0.562 |
| U32A A40G G50A C61G | 0.787 |
| U32A A42C A57G A70C | ≤ 0.5 |
| U32A A42G | 0.655 |
| U32A A42U C61G C62U | 0.661 |
| U32A A42U U54C | ≤ 0.5 |
| U32A A43C C49A | 0.542 |

| Variant | yeast fitness |
| --- | --- |
| U32A A43G | 0.666 |
| U32A A43G U53A | ≤ 0.5 |
| U32A A43G U53A G68A | ≤ 0.5 |
| U32A A43U | 0.879 |
| U32A A45C G48A | 0.509 |
| U32A A45U U54G | ≤ 0.5 |
| U32A A65G | 0.719 |
| U32A A70G | 0.841 |
| U32A C33A A43U C55U | ≤ 0.5 |
| U32A C33A A43U C62U | ≤ 0.5 |
| U32A C33A C46G | ≤ 0.5 |
| U32A C33G C46U | ≤ 0.5 |
| U32A C33G C66U A69U | ≤ 0.5 |
| U32A C33U A40C | 0.661 |
| U32A C34A A65C | 0.523 |
| U32A C34G | ≤ 0.5 |
| U32A C34G G68A A69U A70U | ≤ 0.5 |
| U32A C34U C55G C62U G68C | ≤ 0.5 |
| U32A C46A | 0.683 |
| U32A C46A A57G | 0.614 |
| U32A C46A A65G C66A G68C | ≤ 0.5 |
| U32A C46A G58A | ≤ 0.5 |
| U32A C46A U53A | ≤ 0.5 |
| U32A C46U | 0.623 |

| Variant | yeast fitness |
| --- | --- |
| U32A C49A | 0.582 |
| U32A C49A U53C C66G | ≤ 0.5 |
| U32A C49G C55U | ≤ 0.5 |
| U32A C49U | 0.78 |
| U32A C55A | 0.572 |
| U32A C60A | ≤ 0.5 |
| U32A C61G | 0.526 |
| U32A C61G A70U | ≤ 0.5 |
| U32A C61G G68C | 0.601 |
| U32A C61U | 0.855 |
| U32A C62A | 0.549 |
| U32A C62U | 0.645 |
| U32A C66U | 0.834 |
| U32A G38A A57U | 0.557 |
| U32A G38C | 0.652 |
| U32A G39A | 0.792 |
| U32A G39A C49G | ≤ 0.5 |
| U32A G39A U54A C66A | ≤ 0.5 |
| U32A G41A C61A | ≤ 0.5 |
| U32A G41C C49G C55U | ≤ 0.5 |
| U32A G48A | 0.673 |
| U32A G50A | 0.783 |
| U32A G50A A69U | 0.527 |
